This note sets out measurements from ChEMBL document CHEMBL1144101, “Secobatzellines A and B, two new enzyme inhibitors from a deep-water Caribbean sponge of the genus Batzella” (J Nat Prod, 1999).

One experiment has as its target T1, Caspase-3 (Homo sapiens, UniProt P42574).
T1 sequence (P42574 whole entry): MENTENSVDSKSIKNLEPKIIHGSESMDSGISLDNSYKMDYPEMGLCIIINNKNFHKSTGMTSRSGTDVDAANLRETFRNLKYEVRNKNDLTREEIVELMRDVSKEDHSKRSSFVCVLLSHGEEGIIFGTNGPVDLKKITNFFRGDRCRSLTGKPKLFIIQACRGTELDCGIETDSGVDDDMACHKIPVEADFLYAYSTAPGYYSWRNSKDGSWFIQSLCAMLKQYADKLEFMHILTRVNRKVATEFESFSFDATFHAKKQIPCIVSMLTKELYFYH
Nature of the experiment: Inhibition of peptidase activity of CPP32.

A further experiment relates to P388. As to the kind of experiment: Cytotoxicity against mouse P388 cells. The format is functional, cell-based.
The next experiment relates to A549. Nature of the experiment: Cytotoxicity against human A549 cells. The format is functional, cell-based.
A short description of experiment [1]: Inhibition of bovine phosphatase activity of calcineurin by microtitre method. On the set-up: species or system Bos taurus. A digest of the protocol: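 Bovine calcineurin assayed together with bovine calmodulin, using p-nitrophenyl phosphate as the phosphatase substrate.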

Each structure is given as a SMILES string. In brackets after ≈: the same amount, converted by molar mass.

As to `CC(=O)OCC(OC(C)=O)c1c[nH]c2c1C(=N)C(Cl)=C(N)C2=O` (configuration not stated) [SECOBATZELLINE A DIACETATE], the IC50 against Caspase-3 was 2.35 µM; in the experiment with P388 it was 0.01 µg/mL; with A549, 0.12 µg/mL.

`N=C1C(Cl)=C(N)C(=O)c2[nH]cc(C(O)CO)c21` (configuration not stated) [SECOBATZELLINE A]: the IC50 in experiment [1] was determined as 0.55 µg/mL (≈ 2.15 µM); with P388, 0.06 µg/mL (≈ 0.235 µM); in the experiment with A549, 0.04 µg/mL (≈ 0.156 µM).

As for `CC(=O)OCC(OC(C)=O)c1c[nH]c2c1C(=O)C(Cl)=C(N)C2=O` (configuration not stated) [SECOBATZELLINE B DIACETATE], the results for the IC50 at Caspase-3, in the experiment with P388 and with A549 were 25.8 µM, 3.83 µg/mL and 4.68 µg/mL, respectively.

Regarding `NC1=C(Cl)C(=O)c2c(C(O)CO)c[nH]c2C1=O` (configuration not stated) [SECOBATZELLINE B], the results for the IC50 (in experiment [1]; in the experiment on P388; in the experiment with A549) were 2.21 µg/mL (≈ 8.61 µM), 1.22 µg/mL (≈ 4.75 µM) and 2.86 µg/mL (≈ 11.1 µM), respectively.

A word on the IC50: it is the point on the concentration scale where inhibition reaches its midpoint.
